Source: ChEMBL document CHEMBL3098105, “7,7'-Diazaindirubin--a small molecule inhibitor of casein kinase 2 in vitro and in cells” (Bioorg Med Chem, 2014)
The source made the active and inactive calls. The calls are words filed in the database; no cut-off is given here.

Assays:
[1] = molecular target: Aurora kinase B (Homo sapiens) (UniProt Q96GD4); experiment: Inhibition of Aurora-B (unknown origin) assessed as residual activity at 1 uM relative to control
[2] = test system: OVCAR-8; experiment: Antiproliferative activity against human OVCAR8 cells after 3 days by sulforhodamine B assay; type: functional; details: OVCAR-8, 72 h
How it was run: (§1)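 Tested in the NCI 60 cell line panel. GI50 is the concentration giving 50% inhibition of cell growth, and values are the mean of two series of tests.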

[3] = test system: SK-MEL-5; experiment: Antiproliferative activity against human SK-MEL-5 cells after 3 days by sulforhodamine B assay; type: functional; details: SK-MEL-5, 72 h; how it was run: as §1
[4] = test system: SF-268; experiment: Antiproliferative activity against human SF268 cells after 3 days by sulforhodamine B assay; type: functional; details: SF-268, 72 h; how it was run: as §1
[5] = test system: NCI-H522; experiment: Antiproliferative activity against human NCI-H522 cells after 3 days by sulforhodamine B assay; type: functional; details: NCI-H522, 72 h; how it was run: as §1
[6] = test system: MCF7; experiment: Cell cycle arrest in human MCF7 cells assessed as accumulation at sub-G1 phase at 0.5 uM after 24 hrs using propidium iodide staining by FACS analysis (reference value: 0.17%); type: functional
[7] = molecular target: Mitogen-activated protein kinase 11 (Homo sapiens) (UniProt Q15759); experiment: Inhibition of human SAPK2beta assessed as residual activity at 1 uM relative to control
[8] = molecular target: cGMP-dependent protein kinase 1 (Homo sapiens) (UniProt Q13976); experiment: Inhibition of human PKG1alpha assessed as residual activity at 1 uM relative to control
[9] = test system: A549; experiment: Antiproliferative activity against human A549 cells after 3 days by sulforhodamine B assay; type: functional; details: A549, 72 h; how it was run: as §1
[10] = test system: MCF7; experiment: Induction of late stage apoptosis in CK2-deficient human MCF7 cells at 0.25 to 4 uM after 24 hrs using propidium iodide/annexin V staining by FACS analysis; type: functional, cell-based
How it was run: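 MCF7 cells were then treated for 24 h, stained with FITC-annexin V in HEPES pH 7.4 binding buffer with 1.8 mM CaCl2 (15 min, dark, room temperature), then with PI (10 min), and analysed by FACS.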

[11] = test system: MCF7; experiment: Cell cycle arrest in human MCF7 cells assessed as accumulation at S phase at 1 uM after 24 hrs using propidium iodide staining by FACS analysis (reference value: 18.59%); type: functional
[12] = molecular target: Protein kinase C eta type (Homo sapiens) (UniProt P24723); experiment: Inhibition of human PKCeta assessed as residual activity at 1 uM relative to control
[13] = molecular target: RAC-gamma serine/threonine-protein kinase (Homo sapiens) (UniProt Q9Y243); experiment: Inhibition of human PKBgamma assessed as residual activity at 1 uM relative to control
[14] = molecular target: Serine/threonine-protein kinase Nek7 (Homo sapiens) (UniProt Q8TDX7); experiment: Inhibition of human NEK7 assessed as residual activity at 1 uM relative to control
[15] = molecular target: Serine/threonine-protein kinase STK11 (Homo sapiens) (UniProt Q15831); experiment: Inhibition of human LKB1 assessed as residual activity at 1 uM relative to control
[16] = molecular target: Vascular endothelial growth factor receptor 2 (Homo sapiens) (UniProt P35968); experiment: Inhibition of human KDR assessed as residual activity at 1 uM relative to control
[17] = molecular target: Mitogen-activated protein kinase kinase kinase kinase 2 (Homo sapiens) (UniProt Q12851); experiment: Inhibition of human GCK assessed as residual activity at 1 uM relative to control
[18] = molecular target: Vascular endothelial growth factor receptor 3 (Homo sapiens) (UniProt P35916); experiment: Inhibition of human Flt4 assessed as residual activity at 1 uM relative to control
[19] = molecular target: Ephrin type-A receptor 3 (Homo sapiens) (UniProt P29320); experiment: Inhibition of human EphA3 assessed as residual activity at 1 uM relative to control
[20] = molecular target: Ephrin type-A receptor 2 (Homo sapiens) (UniProt P29317); experiment: Inhibition of human EphA2 assessed as residual activity at 1 uM relative to control
[21] = molecular target: Dual specificity protein kinase CLK3 (Homo sapiens) (UniProt P49761); experiment: Inhibition of human CLK3 assessed as residual activity at 1 uM relative to control
[22] = molecular target: Casein kinase I isoform gamma-1 (Homo sapiens) (UniProt Q9HCP0); experiment: Inhibition of human CK1gamma1 assessed as residual activity at 1 uM relative to control
[23] = molecular target: Vascular endothelial growth factor receptor 2 (Homo sapiens) (UniProt P35968); experiment: Inhibition of VEGF-R2 (unknown origin) assessed as residual activity at 10 uM relative to control
[24] = molecular target: Epidermal growth factor receptor (Homo sapiens) (UniProt P00533); experiment: Inhibition of EGF-R (unknown origin) assessed as residual activity at 10 uM relative to control
[25] = molecular target: Cyclin-dependent kinase 4/cyclin D1 (Homo sapiens) (UniProt P11802+P24385); experiment: Inhibition of CDK4/CycD1 (unknown origin) assessed as residual activity at 10 uM relative to control; type: protein-complex assay
[26] = molecular target: Tyrosine-protein kinase ABL1 (Homo sapiens) (UniProt P00519); experiment: Inhibition of ABL1 (unknown origin) assessed as residual activity at 10 uM relative to control
[27] = species on record: Homo sapiens; experiment: Inhibition of S6K (unknown origin) assessed as residual activity at 1 uM relative to control
[28] = molecular target: RAF proto-oncogene serine/threonine-protein kinase (Homo sapiens) (UniProt P04049); experiment: Inhibition of RAF1 (unknown origin) assessed as residual activity at 1 uM relative to control
[29] = molecular target: Platelet-derived growth factor receptor alpha (Homo sapiens) (UniProt P16234); experiment: Inhibition of PDGFR-alpha (unknown origin) assessed as residual activity at 1 uM relative to control
[30] = molecular target: Dual specificity tyrosine-phosphorylation-regulated kinase 2 (Homo sapiens) (UniProt Q92630); experiment: Inhibition of human DYRK2 assessed as residual activity at 1 uM relative to control
Dual specificity tyrosine-phosphorylation-regulated kinase 2 (Homo sapiens), sequence (Q92630 whole entry, looked up): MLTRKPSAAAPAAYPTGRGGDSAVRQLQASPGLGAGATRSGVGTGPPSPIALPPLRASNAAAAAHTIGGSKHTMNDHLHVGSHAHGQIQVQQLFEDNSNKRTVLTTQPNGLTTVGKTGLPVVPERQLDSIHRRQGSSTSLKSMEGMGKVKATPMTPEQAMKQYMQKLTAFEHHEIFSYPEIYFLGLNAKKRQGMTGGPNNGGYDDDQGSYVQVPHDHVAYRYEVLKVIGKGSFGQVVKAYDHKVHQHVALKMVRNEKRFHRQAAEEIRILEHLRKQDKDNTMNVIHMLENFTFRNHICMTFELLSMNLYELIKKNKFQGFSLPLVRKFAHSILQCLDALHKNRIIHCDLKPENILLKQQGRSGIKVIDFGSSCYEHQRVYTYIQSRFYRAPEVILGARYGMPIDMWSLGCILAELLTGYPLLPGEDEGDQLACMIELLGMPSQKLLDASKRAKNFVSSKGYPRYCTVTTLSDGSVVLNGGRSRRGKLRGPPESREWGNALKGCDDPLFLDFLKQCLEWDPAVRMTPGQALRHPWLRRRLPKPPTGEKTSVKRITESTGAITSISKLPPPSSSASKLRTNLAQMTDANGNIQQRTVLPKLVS

Vascular endothelial growth factor receptor 2 (Homo sapiens), sequence (P35968 whole entry): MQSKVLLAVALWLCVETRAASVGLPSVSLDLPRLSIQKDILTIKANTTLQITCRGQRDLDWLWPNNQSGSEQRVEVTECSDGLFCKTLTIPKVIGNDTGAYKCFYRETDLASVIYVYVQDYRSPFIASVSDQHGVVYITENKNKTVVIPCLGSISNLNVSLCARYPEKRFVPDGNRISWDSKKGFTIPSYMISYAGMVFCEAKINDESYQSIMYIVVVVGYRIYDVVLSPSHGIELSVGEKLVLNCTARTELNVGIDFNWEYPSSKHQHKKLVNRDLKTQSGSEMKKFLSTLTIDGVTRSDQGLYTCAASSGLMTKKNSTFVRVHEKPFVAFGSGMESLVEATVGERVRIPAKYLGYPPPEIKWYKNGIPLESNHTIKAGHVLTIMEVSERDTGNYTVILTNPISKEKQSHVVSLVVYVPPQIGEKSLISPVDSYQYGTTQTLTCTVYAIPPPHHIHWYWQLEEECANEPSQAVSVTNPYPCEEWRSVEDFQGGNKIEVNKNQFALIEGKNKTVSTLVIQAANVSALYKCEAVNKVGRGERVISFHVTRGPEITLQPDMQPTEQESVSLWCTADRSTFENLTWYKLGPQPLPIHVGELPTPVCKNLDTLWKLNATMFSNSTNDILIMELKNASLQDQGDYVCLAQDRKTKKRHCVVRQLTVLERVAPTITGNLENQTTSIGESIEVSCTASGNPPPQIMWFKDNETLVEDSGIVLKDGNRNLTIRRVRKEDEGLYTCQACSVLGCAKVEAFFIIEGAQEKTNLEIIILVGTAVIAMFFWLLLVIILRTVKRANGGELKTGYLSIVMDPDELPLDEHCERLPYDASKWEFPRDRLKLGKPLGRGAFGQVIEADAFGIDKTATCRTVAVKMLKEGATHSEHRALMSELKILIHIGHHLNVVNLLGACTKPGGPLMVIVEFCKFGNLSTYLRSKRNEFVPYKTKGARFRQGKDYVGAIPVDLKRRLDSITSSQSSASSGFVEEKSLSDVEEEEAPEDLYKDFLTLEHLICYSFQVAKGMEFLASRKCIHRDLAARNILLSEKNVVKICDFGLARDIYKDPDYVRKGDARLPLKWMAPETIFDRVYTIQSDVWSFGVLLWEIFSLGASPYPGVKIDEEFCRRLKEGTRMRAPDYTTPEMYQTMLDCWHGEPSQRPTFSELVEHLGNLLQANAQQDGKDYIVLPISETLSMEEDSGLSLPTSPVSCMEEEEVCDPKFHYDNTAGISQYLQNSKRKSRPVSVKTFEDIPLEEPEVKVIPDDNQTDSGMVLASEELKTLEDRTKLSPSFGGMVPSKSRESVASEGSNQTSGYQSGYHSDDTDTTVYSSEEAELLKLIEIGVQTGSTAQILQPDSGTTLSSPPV
Serine/threonine-protein kinase STK11 (Homo sapiens), sequence (Q15831 whole entry): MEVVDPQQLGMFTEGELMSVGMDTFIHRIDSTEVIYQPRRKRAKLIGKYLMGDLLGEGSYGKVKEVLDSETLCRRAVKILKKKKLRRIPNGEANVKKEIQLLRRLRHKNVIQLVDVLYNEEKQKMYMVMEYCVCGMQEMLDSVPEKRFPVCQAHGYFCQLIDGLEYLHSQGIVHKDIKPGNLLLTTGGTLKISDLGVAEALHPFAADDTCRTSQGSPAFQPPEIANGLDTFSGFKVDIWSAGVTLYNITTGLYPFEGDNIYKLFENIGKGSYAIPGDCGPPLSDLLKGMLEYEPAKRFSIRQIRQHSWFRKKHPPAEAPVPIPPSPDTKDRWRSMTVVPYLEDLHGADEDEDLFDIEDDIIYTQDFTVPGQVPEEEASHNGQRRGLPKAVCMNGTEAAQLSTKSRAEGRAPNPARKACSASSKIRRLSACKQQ
Mitogen-activated protein kinase 11 (Homo sapiens), sequence (Q15759 whole entry): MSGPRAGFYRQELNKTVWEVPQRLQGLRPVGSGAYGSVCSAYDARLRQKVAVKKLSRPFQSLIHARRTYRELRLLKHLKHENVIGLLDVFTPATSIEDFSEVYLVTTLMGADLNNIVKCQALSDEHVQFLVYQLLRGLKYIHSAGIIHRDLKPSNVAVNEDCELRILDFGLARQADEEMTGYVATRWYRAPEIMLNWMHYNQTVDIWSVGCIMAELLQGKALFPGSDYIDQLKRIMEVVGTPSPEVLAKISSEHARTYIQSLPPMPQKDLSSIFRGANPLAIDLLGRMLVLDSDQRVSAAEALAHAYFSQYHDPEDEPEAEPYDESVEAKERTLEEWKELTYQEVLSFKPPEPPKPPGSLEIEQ
Protein kinase C eta type (Homo sapiens), sequence (P24723 whole entry): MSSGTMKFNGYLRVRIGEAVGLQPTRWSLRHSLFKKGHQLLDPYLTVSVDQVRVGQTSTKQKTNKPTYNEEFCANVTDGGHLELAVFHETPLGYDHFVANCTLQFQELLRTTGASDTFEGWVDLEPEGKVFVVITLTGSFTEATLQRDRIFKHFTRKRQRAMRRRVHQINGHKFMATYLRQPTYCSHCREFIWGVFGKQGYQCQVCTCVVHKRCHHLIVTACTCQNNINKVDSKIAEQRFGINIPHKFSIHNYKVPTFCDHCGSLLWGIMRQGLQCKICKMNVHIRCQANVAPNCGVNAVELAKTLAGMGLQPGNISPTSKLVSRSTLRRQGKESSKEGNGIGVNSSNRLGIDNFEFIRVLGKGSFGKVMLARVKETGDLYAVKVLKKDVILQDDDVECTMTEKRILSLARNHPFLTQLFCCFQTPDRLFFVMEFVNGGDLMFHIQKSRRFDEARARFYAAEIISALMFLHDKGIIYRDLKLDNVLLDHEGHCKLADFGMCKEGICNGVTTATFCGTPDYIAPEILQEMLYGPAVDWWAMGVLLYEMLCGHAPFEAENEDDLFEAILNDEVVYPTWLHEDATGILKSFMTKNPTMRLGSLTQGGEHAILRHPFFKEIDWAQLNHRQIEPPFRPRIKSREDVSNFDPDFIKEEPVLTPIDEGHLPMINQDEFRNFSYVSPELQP
Casein kinase I isoform gamma-1 (Homo sapiens), sequence (Q9HCP0 whole entry, looked up, canonical isoform): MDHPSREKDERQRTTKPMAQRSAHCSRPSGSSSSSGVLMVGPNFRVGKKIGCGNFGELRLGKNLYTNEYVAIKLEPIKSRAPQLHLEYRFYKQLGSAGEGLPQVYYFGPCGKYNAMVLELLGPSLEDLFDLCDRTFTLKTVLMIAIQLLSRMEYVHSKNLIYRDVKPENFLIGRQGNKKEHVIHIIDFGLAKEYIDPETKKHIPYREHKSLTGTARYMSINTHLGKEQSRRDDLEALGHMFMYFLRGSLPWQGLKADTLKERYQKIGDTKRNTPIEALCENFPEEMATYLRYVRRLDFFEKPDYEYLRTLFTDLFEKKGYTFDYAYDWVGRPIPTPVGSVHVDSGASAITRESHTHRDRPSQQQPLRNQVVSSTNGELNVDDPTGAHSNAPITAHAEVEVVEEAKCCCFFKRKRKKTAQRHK
Dual specificity protein kinase CLK3 (Homo sapiens), sequence (P49761 whole entry, looked up, canonical isoform): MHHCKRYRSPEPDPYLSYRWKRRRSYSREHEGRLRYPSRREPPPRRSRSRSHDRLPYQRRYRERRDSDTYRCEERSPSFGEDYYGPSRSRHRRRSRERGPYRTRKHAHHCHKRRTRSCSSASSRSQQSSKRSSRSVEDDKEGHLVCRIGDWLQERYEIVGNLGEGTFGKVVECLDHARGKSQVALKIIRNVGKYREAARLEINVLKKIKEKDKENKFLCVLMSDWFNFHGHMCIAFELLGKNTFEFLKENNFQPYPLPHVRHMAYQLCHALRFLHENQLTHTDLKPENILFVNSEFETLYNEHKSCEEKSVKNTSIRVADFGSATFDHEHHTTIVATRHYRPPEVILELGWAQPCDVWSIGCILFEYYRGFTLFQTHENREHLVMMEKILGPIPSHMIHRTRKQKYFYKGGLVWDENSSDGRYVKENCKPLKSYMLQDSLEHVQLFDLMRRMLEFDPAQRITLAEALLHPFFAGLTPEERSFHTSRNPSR
Aurora kinase B (Homo sapiens), sequence (Q96GD4 whole entry): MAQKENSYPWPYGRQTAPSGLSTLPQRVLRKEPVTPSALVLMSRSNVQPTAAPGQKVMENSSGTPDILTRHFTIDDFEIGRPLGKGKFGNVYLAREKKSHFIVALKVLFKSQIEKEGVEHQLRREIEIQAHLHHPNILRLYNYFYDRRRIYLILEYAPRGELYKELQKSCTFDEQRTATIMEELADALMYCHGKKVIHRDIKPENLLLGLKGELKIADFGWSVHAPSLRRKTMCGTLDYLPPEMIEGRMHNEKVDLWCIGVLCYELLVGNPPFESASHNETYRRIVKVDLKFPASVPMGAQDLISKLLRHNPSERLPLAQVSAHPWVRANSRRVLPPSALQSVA
Serine/threonine-protein kinase Nek7 (Homo sapiens), sequence (Q8TDX7 whole entry, looked up): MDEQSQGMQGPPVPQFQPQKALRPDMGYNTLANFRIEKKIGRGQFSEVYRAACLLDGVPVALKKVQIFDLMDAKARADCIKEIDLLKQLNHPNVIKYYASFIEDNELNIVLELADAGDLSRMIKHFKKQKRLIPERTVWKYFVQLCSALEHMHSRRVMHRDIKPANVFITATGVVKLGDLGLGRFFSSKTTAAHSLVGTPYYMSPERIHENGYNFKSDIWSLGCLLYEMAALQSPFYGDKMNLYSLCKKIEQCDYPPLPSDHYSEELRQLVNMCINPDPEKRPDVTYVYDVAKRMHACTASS

Compound: O=C1Nc2ncccc2/C1=C1/Nc2ncccc2C1=O
- Activity [1]: 108%
- GI50 [2]: 1.37 µM
- GI50 [3]: 0.16 µM
- GI50 [4]: 1.62 µM
- GI50 [5]: 2.18 µM
- Activity [6]: 0.37%
- Activity [7]: 147%
- Activity [8]: 121%
- GI50 [9]: 0.236 µM
- Activity [10]: inactive
- Activity [11]: 12.87%
- Activity [12]: 98%
- Activity [13]: 126%
- Activity [14]: 57%
- Activity [15]: 104%
- Activity [16]: 76%
- Activity [17]: 102%
- Activity [18]: 68%
- Activity [19]: 83%
- Activity [20]: 122%
- Activity [21]: 86%
- Activity [22]: 104%
- Activity [23]: 102%
- Activity [24]: 95%
- Activity [25]: 88%
- Activity [26]: 92%
- Activity [27]: 109%
- Activity [28]: 97%
- Activity [29]: 94%
- Activity [30]: 107%
